Results taken from article PMC3546139 (Molecular cancer therapeutics, 2012).
Read-outs that look alike come from different tables or passages of the source.

Columns and labels:
melanoma cells = assay: MTS cell viability assay, melanoma cells; format: cell-based; settings: Homo sapiens, read-out: average IC50 for killing melanoma cells
[1] = system: FOM103 normal human melanocytes; assay: MTS cell viability assay, FOM103; format: cell-based; settings: Melanocyte, read-out: IC50, cell viability (MTS)
[2] = system: FF2441 human fibroblast cells; assay: MTS cell viability assay, FF2441; format: cell-based; settings: read-out: IC50, cell viability (MTS)
[3] = doses of 200 mg per day, cited from earlier work
[4] = Survival and body weight of mice, daily i.p. injection for seven days; format: in vivo; settings: 0.127 µmoles i.p. daily, 7 days of treatment, n = 3
Outline: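 Mice received test compound intraperitoneally once daily for seven days at 0.032–0.064, 0.127 or 0.127–0.254 µmoles depending on agent, n = 3 per group. Survival and body-weight change were recorded.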

cultured cells = settings: cited from earlier work
[5] = system: UACC903 melanoma cells (metastatic); assay: MTS cell viability assay, UACC 903; format: cell-based; settings: Homo sapiens, read-out: IC50, cell viability (MTS)
[6] = system: 1205 Lu melanoma cells (metastatic); assay: MTS cell viability assay, 1205 Lu; format: cell-based; settings: Homo sapiens, 24 h, read-out: IC50, cell viability (MTS)
[7] = system: COX-2 expression in 1205 Lu and UACC 903 cells; assay: Western blot of COX-2 / COX-1 expression after MAP kinase pathway inhibitors; format: cell-based, human
Outline: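 Melanoma cells (1.5×10^6/100 mm dish) were treated 48 h after plating for 6–72 h with a B-Raf inhibitor (0.2–20 µmol/L) or a MEK inhibitor (2.5–50 µmol/L). Separately, cells were nucleofected with 100 pmoles siRNA against V600E B-Raf, MEK1, MEK2, ERK1 or ERK2, with lysates taken at day 4 or 6. Blots were probed for COX-1 and COX-2 and detected by enhanced chemiluminescence.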

[8] = system: sporadic melanomas with mutant V600EB-Raf; settings: melanoma patients; cited from earlier work

Cc1ccc(-c2cc(C(F)(F)F)nn2-c2ccc(S(N)(=O)=O)cc2)cc1 [Celecoxib, 4-[5-(4-methylphenyl)-3-(trifluoromethyl)-1H-pyrazol-1-yl]benze nesulfonamide]
IC50 (melanoma cells): 55.6 µM | IC50 ([1]; 48 h): > 100 µM | IC50 ([1]; 72 h): 68 ± 1.2 µM | IC50 [1]: > 100 µM | IC50 ([2]; FF2441, 24 h): > 100 µM | IC50 ([2]; FF2441, 48 h): > 100 µM | side effects associated with clinical use ([3]; ref 15, 16): cardiovascular side effects | side effects associated with clinical use ([3]; ref 33): cardiovascular side-effects | animal mortality [4]: death of all animals | concentrations required to induce apoptosis of cultured cells (cultured cells): 25 to 100 µmol/L | concentrations required to trigger apoptosis in cultured cells (cultured cells): 25 to 100 µmol/L | IC50 ([5]; UACC-903, 24 h): > 100 µM | IC50 ([5]; UACC-903, 48 h): > 100 µM | IC50 [6]: > 100 µM

N#CC(=C(/N)Sc1ccccc1N)/C(C#N)=C(/N)Sc1ccccc1N [U0126]
levels of COX-2 protein and COX-1 ([7]; 1205 Lu and UACC 903 cell lines): reduced levels of COX-2 protein without affecting COX-1

CCCS(=O)(=O)Nc1ccc(F)c(C(=O)c2c[nH]c3ncc(-c4ccc(Cl)cc4)cc23)c1F [PLX-4032]
COX-2 protein expression ([7]; 1205 Lu cells): decreased COX-2 protein expression beginning after 12 h of treatment | COX-2 protein expression ([7]; UACC 903 cells): significant decrease was seen from 24 h of treatment | COX-1 expression ([7]; either cell line (1205 Lu, UACC 903)): no changes were observed in COX-1 expression | response rates [8]: up to 80%
